Among the data in ChEMBL document CHEMBL4354861, “Re-Evaluating the Mechanism of Action of α,β-Unsaturated Carbonyl DUB Inhibitors b-AP15 and VLX1570: A Paradigmatic Example of Unspecific Protein Cross-linking with Michael Acceptor Motif-Containing Drugs” (J Med Chem, 2020) are EC50, inhibition and Activity values, retold here.

pEC50: −log10 of the molar value. Calls of active or inactive are those of the source. The calls are words filed in the database; no cut-off is given here.

Test [1] deals with KMS-11. Kind of test: Cytotoxicity in human KMS11 cells assessed as reduction in cell viability incubated for 72 hrs Cell-titer Glo reagent based assay. In kind it is functional. As to conditions: KMS-11, 72 h. The gist of the method:
(§1)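 KMS11 (RPMI, seeded 25,000/well) or U2OS (DMEM, 10,000/well, adhered overnight) given varying concentrations, 72 h, biological triplicates, DMSO and bortezomib controls. CellTiter Glo luminescence; EC50 by dose-response fit.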

The subject of a further test is U2OS. Kind of test: Cytotoxicity in human U2OS cells assessed as reduction in cell viability incubated for 72 hrs Cell-titer Glo reagent based assay. Format: functional. The gist of the method:
as §1

Test [2] concerns HeLa. The test can be described thus: Inhibition of deubiquitinase in human HeLa cell extracts assessed as induction of accumulation of high molecular weight mTOR proteins at 1 uM incubated for 2 hrs by immunoblot analysis. Format: cell-free. (In general: In western blotting, separated proteins are transferred to a membrane and probed.)
Test [3] has as its target Anamorsin (Homo sapiens) (UniProt Q6FI81). Kind of test: Covalent binding affinity to CIAPIN1 in human U2OS cells at 20 uM using probe-1 by ABPP analysis. In kind it is cell-based. The gist of the method: (§2)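 U2OS cells pre-incubated 30 min with competitor (0, 5 or 20 µM), then 5 µM probe 1 for 1 h, in triplicate. Lysates in Triton/SDS buffer mixed with heavy R10K8-labelled probe-treated spike, CuAAC-tagged, NeutrAvidin-enriched, reduced, alkylated, trypsin-digested overnight at 37 °C, LC-MS/MS. Log2(L/H) ratios median-normalised and expressed relative to the no-inhibitor condition.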

Test [4] concerns HeLa. Kind of test: Inhibition of deubiquitinase in human HeLa cell extracts assessed as inhibition of HA-Ub-C2Br probe labeling at 1 to 100 uM incubated for 30 mins by immunoblot analysis. Format: cell-free.
Test [5] addresses Anamorsin (Homo sapiens) (UniProt Q6FI81). Kind of test: Inhibition of recombinant purified CIAPIN1 (unknown origin) assessed as covalent modification of cysteine residues incubated for 30 mins LC-MS/MS analysis.
The target is the same in test [6]. The test can be described thus: Inhibition of CIAPIN1 in human KMS11 cells assessed as deletion of depletion of stable CIAPIN1 levels at 100 nM incubated for 6 hrs by immunoblot analysis. In kind it is cell-based.
Test [7] concerns the target T1, Ubiquitin carboxyl-terminal hydrolase 28 (Homo sapiens) (UniProt Q96RU2).
T1 sequence (whole entry): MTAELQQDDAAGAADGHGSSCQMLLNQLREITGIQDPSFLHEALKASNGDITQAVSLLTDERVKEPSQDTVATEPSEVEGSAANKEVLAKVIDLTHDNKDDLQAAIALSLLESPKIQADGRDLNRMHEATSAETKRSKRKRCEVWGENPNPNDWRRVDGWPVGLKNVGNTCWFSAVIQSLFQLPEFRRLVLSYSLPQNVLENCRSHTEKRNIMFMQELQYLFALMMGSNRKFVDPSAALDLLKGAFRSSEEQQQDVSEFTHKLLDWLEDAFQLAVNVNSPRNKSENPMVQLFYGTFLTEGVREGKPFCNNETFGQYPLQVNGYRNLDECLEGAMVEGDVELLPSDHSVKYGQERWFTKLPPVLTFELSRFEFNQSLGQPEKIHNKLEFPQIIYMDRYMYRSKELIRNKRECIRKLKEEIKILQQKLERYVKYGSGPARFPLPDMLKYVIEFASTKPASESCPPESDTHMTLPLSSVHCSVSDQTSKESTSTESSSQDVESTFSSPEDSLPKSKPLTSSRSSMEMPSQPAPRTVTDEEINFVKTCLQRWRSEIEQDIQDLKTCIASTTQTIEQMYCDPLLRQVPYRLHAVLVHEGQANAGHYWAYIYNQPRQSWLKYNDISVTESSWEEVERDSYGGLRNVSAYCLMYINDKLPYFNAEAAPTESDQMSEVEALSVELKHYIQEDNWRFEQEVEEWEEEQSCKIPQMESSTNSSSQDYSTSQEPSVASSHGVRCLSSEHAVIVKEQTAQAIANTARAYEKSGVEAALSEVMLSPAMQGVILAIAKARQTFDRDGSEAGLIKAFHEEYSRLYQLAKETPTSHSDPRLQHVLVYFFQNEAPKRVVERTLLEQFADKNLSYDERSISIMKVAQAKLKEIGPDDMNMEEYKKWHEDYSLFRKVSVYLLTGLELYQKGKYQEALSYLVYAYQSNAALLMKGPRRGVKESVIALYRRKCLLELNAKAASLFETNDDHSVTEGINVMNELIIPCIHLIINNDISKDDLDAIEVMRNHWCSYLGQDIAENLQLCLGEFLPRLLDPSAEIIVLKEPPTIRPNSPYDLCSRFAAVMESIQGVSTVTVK
The test can be described thus: Covalent binding affinity to USP28 in human U2OS cells at 20 uM using probe-1 by ABPP analysis. In kind it is cell-based. The gist of the method:
as §2

Test [8] deals with KMS-11. Kind of test: Cytotoxicity in human KMS11 cells assessed as reduction in cell viability at 1 to 10 uM incubated for 16 hrs in presence of GSH by Alamar blue assay. Format: functional, cell-based. Summed up:
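KMS11 seeded at 80,000/well, treated with 1 or 10 µM compound with or without 1 mM GSH for 16 h, 6 biological replicates. Alamar blue fluorescence read at 560/590 nm, normalised to DMSO control.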
In general terms: The colour change of resazurin is a common sign of viable cells or microbes.

Test [9] deals with Anamorsin (Homo sapiens) (UniProt Q6FI81). Kind of test: Inhibition of CIAPIN1 in human KMS11 cells assessed as induction of high molecular weight complex formation at 100 nM incubated for 6 hrs by immunoblot analysis. In kind it is cell-based.
Test [10] has the same target. The test can be described thus: Inhibition of recombinant purified CIAPIN1 (unknown origin) assessed as disruption of intra-chain disulfide bond in unmodified peptide containing Cys249.
For test [11] the target is unchanged. The test can be described thus: Inhibition of CIAPIN1 in human KMS11 crude cell extracts assessed as induction of formation of high molecular weight complexes with CIAPIN1 at 20 uM incubated for 2 hrs by immunoblot analysis.
For test [12], the target named is T1, Ubiquitin carboxyl-terminal hydrolase 28 (Homo sapiens). Kind of test: Inhibition of USP28 in human HeLa cell extracts assessed as inhibition of HA-Ub-C2Br probe labeling at 1 to 100 uM incubated for 30 mins by immunoblot analysis. In kind it is cell-free.
Test [13] addresses Ubiquitin carboxyl-terminal hydrolase 14 (Homo sapiens) (UniProt P54578). The test can be described thus: Covalent binding affinity to USP14 in human U2OS cells at 20 uM using probe-1 by ABPP analysis. In kind it is cell-based. Summed up: as §2
Test [14] has as its target Anamorsin (Homo sapiens) (UniProt Q6FI81). The test can be described thus: Inhibition of recombinant purified CIAPIN1 (unknown origin) assessed as covalent adduct formation at 10 molar equivalents incubated for 2 hrs by electrospray MS analysis. The gist of the method: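 His-tagged full-length human CIAPIN1 (AA1-312, C-terminal 7x His/TEV, 27 µM) incubated with 10 molar equivalents of compound (270 µM) in PBS for 2 h at room temperature, then analysed intact by ES-MS.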

The target is the same in test [15]. The test can be described thus: Inhibition of recombinant purified CIAPIN1 (unknown origin) assessed as increase in high molecular weight CIAPIN1 complexes at 1 to 10 molar equivalent 1 by SDS-PAGE and Coomassie Blue staining based method. The gist of the method:
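Recombinant CIAPIN1 (1 mg/mL) incubated with DMSO (0.16%) or compound at 1x, 2x, 5x or 10x molar excess, 30 min at 4 °C. Resolved by SDS-PAGE with Coomassie staining.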

Test [16] concerns the target T2, Ubiquitin carboxyl-terminal hydrolase isozyme L5 (Homo sapiens) (UniProt Q9Y5K5).
T2 sequence (whole entry): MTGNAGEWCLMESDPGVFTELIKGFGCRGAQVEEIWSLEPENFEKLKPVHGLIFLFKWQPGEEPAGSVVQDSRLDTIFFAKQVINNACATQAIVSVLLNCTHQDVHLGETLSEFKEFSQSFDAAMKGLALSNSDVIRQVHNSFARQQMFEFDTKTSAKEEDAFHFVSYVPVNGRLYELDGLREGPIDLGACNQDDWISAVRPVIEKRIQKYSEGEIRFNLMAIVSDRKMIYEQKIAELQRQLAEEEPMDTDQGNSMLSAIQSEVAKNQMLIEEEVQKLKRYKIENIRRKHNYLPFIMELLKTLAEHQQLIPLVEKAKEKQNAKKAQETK
The test can be described thus: Covalent binding affinity to UCH-37 in human U2OS cells at 20 uM using probe-1 by ABPP analysis. In kind it is cell-based. Summed up: as §2

The target in test [17] is Anamorsin (Homo sapiens) (UniProt Q6FI81). Kind of test: Inhibition of recombinant purified CIAPIN1 (unknown origin) assessed as accumulation of protein aggregates at 0.1 to 1.6 uM incubated for 1 to 6 hrs by size exclusion chromatography. For orientation: In gel filtration, larger molecules generally elute earlier.
For test [18] the target is unchanged. Kind of test: Inhibition of CIAPIN1 in human KMS11 cells assessed as induction of protein aggregation at 100 nM incubated for 1 hr by immunoblot analysis. Format: cell-based.
For test [19] the target is unchanged. Kind of test: Inhibition of CIAPIN1 in human KMS11 crude cell extracts assessed as induction of formation of high molecular weight complexes with CIAPIN1 at 20 uM incubated for 2 hrs in presence of GSH by immunoblot analysis.

Sequence of Anamorsin (Homo sapiens) (Q6FI81 whole entry, the tested form may be a part): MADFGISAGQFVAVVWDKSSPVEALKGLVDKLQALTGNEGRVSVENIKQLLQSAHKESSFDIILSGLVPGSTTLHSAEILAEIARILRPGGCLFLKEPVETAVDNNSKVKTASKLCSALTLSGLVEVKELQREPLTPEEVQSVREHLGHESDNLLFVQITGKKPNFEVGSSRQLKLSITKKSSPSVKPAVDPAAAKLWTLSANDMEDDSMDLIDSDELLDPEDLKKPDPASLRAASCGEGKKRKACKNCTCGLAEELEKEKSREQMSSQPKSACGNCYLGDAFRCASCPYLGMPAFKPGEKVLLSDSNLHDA
Sequence of Ubiquitin carboxyl-terminal hydrolase 14 (Homo sapiens) (P54578 whole entry, the tested form may be a part): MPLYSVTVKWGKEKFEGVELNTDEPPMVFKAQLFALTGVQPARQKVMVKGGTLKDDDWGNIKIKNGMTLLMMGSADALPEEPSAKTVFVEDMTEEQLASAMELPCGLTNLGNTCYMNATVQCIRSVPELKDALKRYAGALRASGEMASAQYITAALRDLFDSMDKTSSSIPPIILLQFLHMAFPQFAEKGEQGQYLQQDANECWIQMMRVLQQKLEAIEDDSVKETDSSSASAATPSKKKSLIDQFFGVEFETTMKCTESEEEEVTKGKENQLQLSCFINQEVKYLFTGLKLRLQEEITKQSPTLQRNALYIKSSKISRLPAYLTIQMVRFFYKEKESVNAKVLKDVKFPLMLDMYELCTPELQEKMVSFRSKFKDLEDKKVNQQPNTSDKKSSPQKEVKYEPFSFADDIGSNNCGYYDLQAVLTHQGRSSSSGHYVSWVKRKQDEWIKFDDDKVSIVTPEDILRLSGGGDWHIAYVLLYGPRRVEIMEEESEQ

One may read the pEC50 as the EC50 on a negative log10 scale, so that one unit is a factor of ten. Take `C#CCC(=O)N1CC/C(=C\c2ccc(F)c([N+](=O)[O-])c2)C(=O)/C(=C/c2ccc(F)c([N+](=O)[O-])c2)C1`: the results for the pEC50 in the test on KMS-11 [1] and with U2OS were 7.34 and 7.09, respectively.

Turning to `COc1cc(/C=C/C(=O)CC(=O)/C=C/c2ccc(O)c(OC)c2)ccc1O`, in the test with HeLa [2], the inhibition result was “Active”.

Turning to `C=CC(=O)N1CC/C(=C\c2ccc(F)c([N+](=O)[O-])c2)C(=O)/C(=C/c2ccc(F)c([N+](=O)[O-])c2)C1`, the result on Anamorsin (Homo sapiens) [3] was Active. For the same compound, the pEC50 is 7.37 with KMS-11 [1] and 7.01 with U2OS. The inhibition entry with HeLa [4], at Anamorsin (Homo sapiens) [5], on Anamorsin (Homo sapiens) [6], at Anamorsin (Homo sapiens) [9], on Anamorsin (Homo sapiens) [10] and at Anamorsin (Homo sapiens) [11] was “Active” throughout. Besides, the inhibition entry (in test [12]; at Anamorsin (Homo sapiens) [14]; at Anamorsin (Homo sapiens) [15]; at Anamorsin (Homo sapiens) [17]; at Anamorsin (Homo sapiens) [18]) was “Active” throughout. Further, the result (in test [7]; in the test with KMS-11 [8]; in test [13]; in test [16]) was inactive. Further, the inhibition result at Anamorsin (Homo sapiens) [19] was “inactive”.
